Test results as given in ChEMBL document CHEMBL1153525, “Adenosine A2A receptor-antagonist/dopamine D2 receptor-agonist bivalent ligands as pharmacological tools to detect A2A-D2 receptor heteromers” (J Med Chem, 2009).
The source made the active and inactive calls. The calls are words filed in the database; no cut-off is given here.

Key:
[1] = system: Dopamine D2 receptor (Homo sapiens); assay: Displacement of [3H]YM09151-2 from human A2aR/D2R (long isoform) heteromer expressed in mouse Ltk cells by scintillation counting
[2] = target: Adenosine A2A receptor (Homo sapiens) (UniProt P29274); assay: Displacement of [3H]ZM241385 from human A2aR/D2R (long isoform) heteromer expressed in mouse Ltk cells by scintillation counting; type: cell-based
Method in brief: (§1)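 Mouse Ltk fibroblasts were transiently transfected with human A2AR, human D2R (long isoform) or both, and membranes were prepared 48 h later. Membranes were incubated 2 h at 25 °C in 50 mM Tris-HCl pH 7.4 with 10 mM MgCl2 and 2 U/mL ADA, plus 2.1 nM [3H]ZM241385 or 1.9 nM [3H]YM09151-2 and 1 μM test compound. Bound ligand was counted after filtration and expressed as % of specific binding without displacer; three independent experiments.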
Target sequence in this assay (P29274 whole entry, canonical isoform): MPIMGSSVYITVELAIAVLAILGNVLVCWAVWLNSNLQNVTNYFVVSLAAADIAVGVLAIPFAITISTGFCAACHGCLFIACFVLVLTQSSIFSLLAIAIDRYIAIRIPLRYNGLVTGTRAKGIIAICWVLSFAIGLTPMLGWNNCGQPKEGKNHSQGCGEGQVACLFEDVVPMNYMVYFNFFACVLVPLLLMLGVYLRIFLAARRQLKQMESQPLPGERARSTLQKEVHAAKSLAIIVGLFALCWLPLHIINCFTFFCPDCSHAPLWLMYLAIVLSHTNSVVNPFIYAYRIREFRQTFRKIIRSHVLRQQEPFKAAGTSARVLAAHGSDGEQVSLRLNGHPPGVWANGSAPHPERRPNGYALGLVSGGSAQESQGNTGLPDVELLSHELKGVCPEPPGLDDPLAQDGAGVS

[3] = target: Adenosine A2A receptor (Homo sapiens) (UniProt P29274); assay: Displacement of [3H]ZM241385 from human A2aR/D2R (long isoform) coexpressed in mouse Ltk cells by scintillation counting; type: cell-based
Method in brief: as §1
Target sequence in this assay (P29274 whole entry, canonical isoform): as above

[4] = target: D(2) dopamine receptor (Homo sapiens) (UniProt P14416); assay: Displacement of [3H]YM09151-2 from human D2R expressed in mouse Ltk cells by scintillation counting relative to control; type: cell-based
D(2) dopamine receptor (Homo sapiens), sequence (P14416 whole entry): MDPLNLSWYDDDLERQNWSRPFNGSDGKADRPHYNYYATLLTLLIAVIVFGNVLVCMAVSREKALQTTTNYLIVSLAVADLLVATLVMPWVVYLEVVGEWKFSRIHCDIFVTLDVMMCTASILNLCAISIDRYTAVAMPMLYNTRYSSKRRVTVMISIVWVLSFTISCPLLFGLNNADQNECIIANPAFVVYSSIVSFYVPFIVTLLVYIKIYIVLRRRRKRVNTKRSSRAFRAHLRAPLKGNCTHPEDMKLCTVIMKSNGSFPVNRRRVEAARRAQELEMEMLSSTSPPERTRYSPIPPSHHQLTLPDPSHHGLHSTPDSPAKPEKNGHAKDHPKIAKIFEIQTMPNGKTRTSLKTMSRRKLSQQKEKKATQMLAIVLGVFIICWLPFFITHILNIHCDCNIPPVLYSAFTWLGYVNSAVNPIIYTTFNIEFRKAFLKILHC
Method in brief: as §1

[5] = Displacement of [3H]ZM241385 from A2aR dimer in lamb striatum membrane assessed as high affinity macroscopic equilibrium dissociation constant by scintillation counting; type: cell membranes, Ovis aries
Method in brief: (§2)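 Lamb striatal membranes (0.3-0.5 mg protein/mL) were incubated 2 h at 25 °C in 50 mM Tris-HCl pH 7.4 with 10 mM MgCl2 and 2 U/mL ADA. Radioligand was 2.1 nM [3H]ZM241385 (A2AR) or 0.9 nM [3H]YM09151-2 (D2R), against 11 competitor concentrations from 0.1 nM to 50 μM in triplicate. Nonspecific binding used 50 μM unlabeled radioligand. After GF/C filtration, counts were fitted to a two-state dimer model for KDB1 and KDB2; three experiments.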

[6] = Displacement of [3H]YM09151-2 from D2R (long isoform) dimer in lamb striatum membrane high affinity macroscopic equilibrium dissociation constant by scintillation counting; type: cell membranes, Ovis aries
Method in brief: as §2

[7] = Displacement of [3H]YM09151-2 from D2R (long isoform) dimer in lamb striatum membrane low affinity macroscopic equilibrium dissociation constant by scintillation counting; type: cell membranes, Ovis aries
Method in brief: as §2

[8] = target: Adenosine A2A receptor (Homo sapiens) (UniProt P29274); assay: Displacement of [3H]ZM241385 from human A2aR expressed in mouse Ltk cells at 1 uM by scintillation counting relative to control; type: cell-based
Method in brief: as §1
Target sequence in this assay (P29274 whole entry, canonical isoform): as the sequence (P29274 whole entry, canonical isoform) above

[9] = target: Adenosine A2A receptor (Homo sapiens) (UniProt P29274); assay: Displacement of [3H]ZM241385 from human A2aR expressed in mouse Ltk cells by scintillation counting relative to control; type: cell-based
Method in brief: as §1
Target sequence in this assay (P29274 whole entry, canonical isoform): as above

[10] = target: Adenosine A2A receptor (Homo sapiens) (UniProt P29274); assay: Displacement of [3H]ZM241385 from human A2AR expressed in mouse Ltk cells at 1 uM by scintillation counting relative to control
Target sequence in this assay (P29274 whole entry, looked up, canonical isoform): as the sequence (P29274 whole entry, canonical isoform) above

SMILES | Activity [1] | Activity [2] | Activity [3] | Ki [5] [µM] | Ki [6] [µM] | Ki [7] [µM] | further results
CCCN(CCc1ccc(NC(=O)CCC(N)C(=O)NCCCCC(NC(=O)CCC(=O)NCCOCCOCCNC(=O)CCC(=O)NCCOCCOCCNC(=O)CCC(=O)NCCOCCOCCNC(=O)CCC(=O)NCCOCCOCCNC(=O)C(CCCCNC(C)=O)NC(C)=O)C(N)=O)cc1)C1CCc2c(O)cccc2C1 (stereo not given) | Active |  |  |  |  |  | 
CCCN(CCc1ccc(NC(=O)CCC(N)C(=O)NCCCCC(NC(=O)CCC(=O)NCCOCCOCCNC(=O)CCC(=O)NCCOCCOCCNC(=O)CCC(=O)NCCOCCOCCNC(=O)CCC(=O)NCCOCCOCCNC(=O)CCC(=O)NCCOCCOCCNC(=O)CCC(=O)NCCOCCOCCNC(=O)CCC(=O)NCCOCCOCCNC(=O)C(CCCCNC(=O)C(N)CCCCNC(=O)COc2ccc(-c3nc4c([nH]3)c(=O)n(CCC)c(=O)n4CCC)cc2)NC(C)=O)C(N)=O)cc1)C1CCc2c(O)cccc2C1 (stereo not given) | Active | Active | Active |  |  |  | Activity [4]: inactive
CCCN(CCc1ccc(NC(=O)CCC(N)C(=O)NCCCCC(NC(=O)CCC(=O)NCCOCCOCCNC(=O)CCC(=O)NCCOCCOCCNC(=O)C(CCCCNC(=O)C(N)CCCCNC(=O)COc2ccc(-c3nc4c([nH]3)c(=O)n(CCC)c(=O)n4CCC)cc2)NC(C)=O)C(N)=O)cc1)C1CCc2c(O)cccc2C1 (stereo not given) | Active | Active | Active | 0.08 | 0.0011 | 1.4 | 
CCCN(CCc1ccc(NC(=O)CCC(N)C(=O)NCCCCC(NC(=O)CCC(=O)NCCOCCOCCNC(=O)CCC(=O)NCCOCCOCCNC(=O)CCC(=O)NCCOCCOCCNC(=O)CCC(=O)NCCOCCOCCNC(=O)C(CCCCNC(=O)C(N)CCCCNC(=O)COc2ccc(-c3nc4c([nH]3)c(=O)n(CCC)c(=O)n4CCC)cc2)NC(C)=O)C(N)=O)cc1)C1CCc2c(O)cccc2C1 (stereo not given) | Active | Active | Active |  |  |  | 
CCCN(CCc1ccc(NC(=O)CCC(N)C(=O)NCCCCC(NC(=O)CCC(=O)NCCOCCOCCNC(=O)CCC(=O)NCCOCCOCCNC(=O)CCC(=O)NCCOCCOCCNC(=O)CCC(=O)NCCOCCOCCNC(=O)CCC(=O)NCCOCCOCCNC(=O)CCC(=O)NCCOCCOCCNC(=O)CCC(=O)NCCOCCOCCNC(=O)C(CCCCNC(C)=O)NC(C)=O)C(N)=O)cc1)C1CCc2c(O)cccc2C1 (stereo not given) | Active |  |  |  |  |  | 
CCCN(CCc1ccc(NC(=O)CCC(N)C(=O)NCCCCC(NC(=O)CCC(=O)NCCOCCOCCNC(=O)C(CCCCNC(C)=O)NC(C)=O)C(N)=O)cc1)C1CCc2c(O)cccc2C1 (stereo not given) | Active |  |  |  | 0.011 | 15 | Activity [8]: Active; Activity [9]: inactive; Activity [4]: inactive; Activity [10]: Active
CCCn1c(=O)c2[nH]c(-c3ccc(OCC(=O)NCCCCC(N)C(=O)NCCCCC(NC(C)=O)C(=O)NC(CCCCNC(C)=O)C(N)=O)cc3)nc2n(CCC)c1=O (stereo not given) |  | 58% |  | 0.16 |  |  | 
CCCN(CCc1ccc(NC(=O)CCC(N)C(=O)NCCCCC(NC(=O)C(CCCCNC(=O)C(N)CCCCNC(=O)COc2ccc(-c3nc4c([nH]3)c(=O)n(CCC)c(=O)n4CCC)cc2)NC(C)=O)C(N)=O)cc1)C1CCc2c(O)cccc2C1 (stereo not given) | Active | Active | Active | 0.055 | 0.001 | 9 | 
CCCn1c(=O)c2[nH]c(-c3ccc(OCC(=O)NCCCCC(N)C(=O)NCCCCC(NC(C)=O)C(=O)NCCOCCOCCNC(=O)CCC(=O)NCCOCCOCCNC(=O)CCC(=O)NCCOCCOCCNC(=O)CCC(=O)NCCOCCOCCNC(=O)CCC(=O)NCCOCCOCCNC(=O)CCC(=O)NCCOCCOCCNC(=O)CCC(=O)NCCOCCOCCNC(=O)CCC(=O)NC(CCCCNC(C)=O)C(N)=O)cc3)nc2n(CCC)c1=O (stereo not given) |  | 17% |  |  |  |  | 
CCCn1c(=O)c2[nH]c(-c3ccc(OCC(=O)NCCCCC(N)C(=O)NCCCCC(NC(C)=O)C(=O)NCCOCCOCCNC(=O)CCC(=O)NCCOCCOCCNC(=O)CCC(=O)NCCOCCOCCNC(=O)CCC(=O)NC(CCCCNC(C)=O)C(N)=O)cc3)nc2n(CCC)c1=O (stereo not given) |  |  |  | 0.364 |  |  | Activity [8]: Active; Activity [10]: Active
CCCN(CCc1ccc(NC(=O)CCC(N)C(=O)NCCCCC(NC(=O)CCC(=O)NCCOCCOCCNC(=O)CCC(=O)NCCOCCOCCNC(=O)CCC(=O)NCCOCCOCCNC(=O)CCC(=O)NCCOCCOCCNC(=O)CCC(=O)NCCOCCOCCNC(=O)CCC(=O)NCCOCCOCCNC(=O)C(CCCCNC(C)=O)NC(C)=O)C(N)=O)cc1)C1CCc2c(O)cccc2C1 (stereo not given) | Active |  |  |  |  |  | 
CCCN(CCc1ccc(NC(=O)CCC(N)C(=O)NCCCCC(NC(=O)CCC(=O)NCCOCCOCCNC(=O)CCC(=O)NCCOCCOCCNC(=O)CCC(=O)NCCOCCOCCNC(=O)CCC(=O)NCCOCCOCCNC(=O)CCC(=O)NCCOCCOCCNC(=O)C(CCCCNC(=O)C(N)CCCCNC(=O)COc2ccc(-c3nc4c([nH]3)c(=O)n(CCC)c(=O)n4CCC)cc2)NC(C)=O)C(N)=O)cc1)C1CCc2c(O)cccc2C1 (stereo not given) | Active | Active | Active |  |  |  | 
CCCN(CCc1ccc(NC(=O)CCC(N)C(=O)NCCCCC(NC(=O)CCC(=O)NCCOCCOCCNC(=O)CCC(=O)NCCOCCOCCNC(=O)CCC(=O)NCCOCCOCCNC(=O)CCC(=O)NCCOCCOCCNC(=O)CCC(=O)NCCOCCOCCNC(=O)CCC(=O)NCCOCCOCCNC(=O)C(CCCCNC(=O)C(N)CCCCNC(=O)COc2ccc(-c3nc4c([nH]3)c(=O)n(CCC)c(=O)n4CCC)cc2)NC(C)=O)C(N)=O)cc1)C1CCc2c(O)cccc2C1 (stereo not given) | Active | Active | Active |  |  |  | 

Second part, led by results:

Activity [1] | Activity [2] | Activity [3] | Ki [5] [µM] | Ki [6] [µM] | Ki [7] [µM] | SMILES | further results
Active |  |  |  | 0.013 | 9 | CCCN(CCc1ccc(NC(=O)CCC(N)C(=O)NCCCCC(NC(=O)CCC(=O)NCCOCCOCCNC(=O)CCC(=O)NCCOCCOCCNC(=O)CCC(=O)NCCOCCOCCNC(=O)C(CCCCNC(C)=O)NC(C)=O)C(N)=O)cc1)C1CCc2c(O)cccc2C1 (stereo not given) | Activity [8]: Active; Activity [9]: inactive; Activity [4]: inactive; Activity [10]: Active
Active |  |  |  | 0.004 | 9 | CCCN(CCc1ccc(NC(=O)CCC(N)C(=O)NCCCCC(NC(=O)C(CCCCNC(C)=O)NC(C)=O)C(N)=O)cc1)C1CCc2c(O)cccc2C1 (stereo not given) | 
Active |  |  |  |  |  | CCCN(CCc1ccc(NC(=O)CCC(N)C(=O)NCCCCC(NC(=O)CCC(=O)NCCOCCOCCNC(=O)CCC(=O)NCCOCCOCCNC(=O)CCC(=O)NCCOCCOCCNC(=O)CCC(=O)NCCOCCOCCNC(=O)CCC(=O)NCCOCCOCCNC(=O)C(CCCCNC(C)=O)NC(C)=O)C(N)=O)cc1)C1CCc2c(O)cccc2C1 (stereo not given) | 
Active |  |  |  | 0.011 | 12 | CCCN(CCc1ccc(NC(=O)CCC(N)C(=O)NCCCCC(NC(=O)CCC(=O)NCCOCCOCCNC(=O)CCC(=O)NCCOCCOCCNC(=O)C(CCCCNC(C)=O)NC(C)=O)C(N)=O)cc1)C1CCc2c(O)cccc2C1 (stereo not given) | 
 |  |  | 0.268 |  |  | CCCn1c(=O)c2[nH]c(-c3ccc(OCC(=O)NCCCCC(N)C(=O)NCCCCC(NC(C)=O)C(=O)NCCOCCOCCNC(=O)CCC(=O)NCCOCCOCCNC(=O)CCC(=O)NC(CCCCNC(C)=O)C(N)=O)cc3)nc2n(CCC)c1=O (stereo not given) | 
 |  |  | 0.246 |  |  | CCCn1c(=O)c2[nH]c(-c3ccc(OCC(=O)NCCCCC(N)C(=O)NCCCCC(NC(C)=O)C(=O)NCCOCCOCCNC(=O)CCC(=O)NC(CCCCNC(C)=O)C(N)=O)cc3)nc2n(CCC)c1=O (stereo not given) | Activity [8]: Active; Activity [4]: inactive; Activity [10]: Active
